Published values gathered from unrelated publications.
Each line is one published result; the experiments were not run side by side.
FABP4: Fatty acid-binding protein, adipocyte (FABP4, Homo sapiens, UniProt P15090)
AKT1: RAC-alpha serine/threonine-protein kinase (AKT1, Homo sapiens, UniProt P31749)
CDK9 with cyclin T1: Cyclin-dependent kinase 9, with cyclin T1 (CDK9, Homo sapiens, UniProt P50750)

| Structure (SMILES) | target | assay | test system | conditions | quantity | result |
| --- | --- | --- | --- | --- | --- | --- |
| CCCCCCCCCCCCC(=O)O | FABP4 | ligand displacement, fluorescence | – | – | Ki | 1.32 µM |
| C[C@@H]1CNC[C@H](C)[C@@]1(O)c1ccc(-c2ccnc3[nH]cc(F)c23)cc1 | AKT1 | enzyme activity, inhibitor, radiometric | – | – | IC50 | 0.13 µM |
| CN(C)C(=O)c1cc2cnc(Nc3cccc4c(=O)cc(N5CCOCC5)oc34)nc2n1C1CCCC1 | CDK9 with cyclin T1 | enzyme activity, inhibitor, radiometric | – | – | IC50 | 9.57 µM |
| CCCCCCC(=O)O | FABP4 | ligand displacement, fluorescence | – | – | Ki | 145 µM |
| OC1(c2ccc(-c3ccnc4[nH]cc(F)c34)cc2)CNC1 | AKT1 | target engagement in cells, BRET | – | – | IC50 | 22.8 µM |
| CN1CCN(c2cc(=O)c3ccc(Nc4ncc5cc(C(=O)N(C)C)n(C6CCCC6)c5n4)cc3o2)CC1 | CDK9 with cyclin T1 | enzyme activity, inhibitor, radiometric | – | – | IC50 | 0.0012 µM |
| O=C(O)C(F)(F)C(F)(F)C(F)(F)C(F)(F)C(F)(F)C(F)(F)C(F)(F)C(F)(F)C(F)(F)C(F)(F)C(F)(F)C(F)(F)C(F)(F)C(F)(F)C(F)(F)F | FABP4 | ligand displacement, fluorescence | – | – | Ki | 1.31 µM |
| CCOc1ccc(C(=O)CC(SCc2ccc(Cl)cc2)C(=O)O)cc1 (stereo not drawn) | AKT1 | ligand displacement, FP | – | – | Ki | 96 µM |
| CN(C)C(=O)c1cc2cnc(Nc3ccc(C(=O)NCCCCCCOc4cccc5c4C(=O)N(C4CCC(=O)NC4=O)C5=O)cc3)nc2n1C1CCCC1 (stereo not drawn) | Cyclin-dependent kinase 9 (CDK9, Homo sapiens, UniProt P50750) | binding, competition with immobilised ligand | – | – | Kd | < 0.2 µM |
| CN(C)C(=O)c1cc2cnc(Nc3cncc(-c4cccc5c(=O)cc(N6CCOCC6)oc45)c3)nc2n1C1CCCC1 | CDK9 with cyclin T1 | enzyme activity, inhibitor, radiometric | – | – | IC50 | 0.008 µM |
| CCCCCCCCCCCC(=O)O | FABP4 | ligand displacement, fluorescence | – | – | Ki | 0.827 µM |
| CCOc1ccc(C(=O)CC(SCc2ccc(Br)cc2)C(=O)O)cc1 (stereo not drawn) | AKT1 | ligand displacement, FP | – | – | Ki | 279 µM |
| CC(C)(C)Cc1ccc(O)c(O)c1 | Peroxiredoxin-5, mitochondrial (PRDX5, Homo sapiens, UniProt P30044) | binding, NMR | – | – | Kd | 20 µM |
| COc1ccc(-c2coc3cc(O)ccc3c2=O)cc1O | Cytochrome P450 2C9 (CYP2C9, Homo sapiens, UniProt P11712) | enzyme activity, inhibitor | human, liver microsomes | 15 min | Ki | 26 µM |
| CCOc1ccc(C(=O)CC(SCc2ccc(F)cc2)C(=O)O)cc1 (stereo not drawn) | AKT1 | ligand displacement, FP | – | – | Ki | 225 µM |
| O=C(O)C(F)(F)C(F)(F)C(F)(F)C(F)(F)C(F)(F)C(F)(F)C(F)(F)C(F)(F)C(F)(F)C(F)(F)C(F)(F)F | FABP4 | ligand displacement, fluorescence | – | – | Ki | 0.551 µM |
| CCOc1ccc(C(=O)CC(SCc2ccc(Cl)cc2)C(=O)OC)cc1 (stereo not drawn) | AKT1 | ligand displacement, FP | – | – | Ki | 530 µM |
| CCCCCCCCC(=O)O | FABP4 | ligand displacement, fluorescence | – | – | Ki | 12.3 µM |
| CCOC(=O)c1cc(-c2ccc(OCC)cc2)oc1-c1ccc(Cl)cc1 | AKT1 | ligand displacement, FP | – | – | Ki | > 100 µM |
| CN(C)C(=O)c1cc2cnc(Nc3ccc(-c4cccc5c(=O)cc(N6CCOCC6)oc45)cc3)nc2n1C1CCCC1 | CDK9 with cyclin T1 | enzyme activity, inhibitor, radiometric | – | – | IC50 | 0.01 µM |
| CCOc1cccc(C(=O)CC(SCc2cccc(Br)c2)C(=O)O)c1 (stereo not drawn) | AKT1 | ligand displacement, FP | – | – | Ki | 81 µM |
| Cc1cc(-c2ccnc3[nH]cc(F)c23)cc(F)c1[C@@]1(O)[C@H](C)CN(C(=O)CN)C[C@@H]1C | AKT1 | cell-free assay, TR-FRET | – | – | Kd | 0.244 µM |
| C#CCOc1cccc(C(=O)CC(SCc2cccc(Br)c2)C(=O)O)c1 (stereo not drawn) | AKT1 | ligand displacement, FP | – | – | Ki | 72.7 µM |
| CCCCCCCCCC(=O)O | FABP4 | ligand displacement, fluorescence | – | – | Ki | 1.29 µM |
